Compound activity (PubChem BioAssay)
MPTP inh: blocks calcium-induced mitochondrial swelling. isolated mouse mitochondria, Ca2+ swelling absorbance, 30 min. inhibition, % at 10 µM. 1.4% of 360,000 active;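 active = inhibition of 50% or more, scaled per plate between neutral and stimulator controls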;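 note: 0% = DMSO wells given calcium and 100% = 1 mM EGTA wells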
GRIN3A LBD mod: modulators (binders) of human NR3A ligand-binding domain; 2.5% of 340,000 active; NR3A LBD differential scanning fluorimetry, Tm shift; 0% = protein alone, 100% = glycine-bound protein; Tm shift relative to glycine control, % at 25 µM;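 active = melting temperature shift of at least 10% of the positive control shift, at one fixed dose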
CHOP inh: blocks CHOP induction under ER stress | inhibition, % at 10 µM | 3.8% of 220,000 active | CHO-K1 CHOP-promoter luciferase, tunicamycin-induced, 15-18 h | AID 2732;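 active = compounds that reduced the stress-induced luciferase reporter signal by more than about 70% of percent inhibition, limit read from the data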;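 note: 0% = tunicamycin plus vehicle and 100% = wells without tunicamycin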
UPR CHOP act: apoptotic UPR (CHOP) activation; CHO-CHOP luciferase reporter, luminescence; percent of tunicamycin response over DMSO baseline; 0.34% of 330,000 active; activation, % at 10 µM;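 active = at 10 µM dose, activation of 40% or more, normalized to positive control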;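 note: 100% = tunicamycin at 10 µg/mL and 0% = DMSO alone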
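Test system: CHO-CHOP cells, stable luciferase reporter of PERK-eIF2a-CHOP signalling | Quantity: 500 CHO-CHOP cells per well | Buffer or medium: F12 plus 10% serum | Compound dosing: 10 µM single point, 0.5% DMSO | Schedule: 6 h compound treatment, 37 °C | Signal: Luciferase luminescence | Control set: Tunicamycin high control, DMSO low control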
UPR XBP1 act: activators of adaptive arm of unfolded protein response (XBP1); activation, % at 20 µM; AID 463104; 0.33% of 330,000 active; CHO-XBP1 luciferase reporter, IRE1-XBP1 UPR activation, luminescence; percent of tunicamycin response, DMSO as zero;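 active = versus positive control, 20 µM dose yields 30% or more activation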;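 note: 100% = tunicamycin at 10 µg/mL and 0% = DMSO only wells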
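Signal: luciferase luminescence; Assay system: CHO-XBP1 luciferase reporter cells; Amount: one thousand reporter cells per well; Dosing: 20 µM single concentration, DMSO 1%; Benchmarks: high control tunicamycin 10 µg/mL final, low control DMSO vehicle only; Schedule: 6 h compound exposure at 37 °C, 5% CO2; Evaluation: percent activation relative to tunicamycin reference.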
aDG glyco act: alpha-DG glycosylation activation. Pro5-aDG cells, alpha-DG glycosylation AlphaScreen (IIH6); 0% Pro5, 100% B10-LARGE cell signal. activation, % at 10 µM. 0.22% of 360,000 active. AID 624168;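 active = activation of at least 8% versus controls, or a plate z-score of at least 8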;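 note: Pro5 are CHO cells carrying HIG-tagged alpha-DG that lacks glycosylation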
CHOP confirm: confirmation of CHOP induction inhibitors; inhibition, % at 10 µM; shares compounds with CHOP inh; CHO-CHOP promoter luciferase reporter, tunicamycin-induced, luminescence; AID 504437; 45% of 2,100 active;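 active = mean of three repeat readings of reporter signal inhibition above a set limit, cut at about 70% in these data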;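 note: 0% = tunicamycin plus vehicle and 100% = wells lacking tunicamycin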
CHOP UPR conf: apoptotic UPR (CHOP) activation, confirmed; CHO-CHOP cells, CHOP-luciferase reporter luminescence; percent of tunicamycin response, DMSO as zero; shares compounds with UPR CHOP act; AID 463112; activation, % at 10 µM; 64% of 1,000 active; in the data active = activation above about 33%;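 note: 0% = DMSO wells and 100% = tunicamycin 10 µg/mL wells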
UPR XBP1 confirm: adaptive UPR (XBP1) activation, confirmed. shares compounds with UPR XBP1 act. CHO-XBP1 IRE1-XBP1 luciferase reporter, luminescence. activation, % at 20 µM. 63% of 1,000 active;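 active = reporter signal at least 30% of the positive control's activation in two or more of four replicate wells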;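 note: plate controls were DMSO negative control for no effect and tunicamycin 10 µg/mL positive control for full effect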
MPTP counter: Rhodamine 123 counter-screen of mitochondrial pore hits. 78% of 5,000 active. inhibition, % at 10 µM. isolated mitochondria, membrane potential, Rhodamine 123 fluorescence. shares compounds with MPTP inh; in the data active = inhibition above about 22%;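 note: 0% = DMSO vehicle and 100% = positive control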
* hit, by the source's call; x = not tested or not shown; ! = not active in a repeat. The list is not random: actives were taken first. Their share in the collection is about 5.6%.

SMILES	MPTP inh	GRIN3A LBD mod	CHOP inh	UPR CHOP act	UPR XBP1 act	aDG glyco act	CHOP UPR conf	others
Cc1ccccc1[N+](=O)[O-]	0	0	x	1	-2	0	x
CS(=N)(=O)CC[C@H](N)C(=O)O (stereo partly drawn)	x	x	-6	x	x	x	x
CC(N)Cc1c[nH]c2ccc(O)cc12 (stereo not drawn)	3	-1	16	x	x	0	x
C=CCn1cc(C=C2C(=O)NC(=O)NC2=O)c2ccccc21	1	x	x	1	0	0	x
Cc1cccc(N2C(=O)NC(=O)/C(=C\c3cccn3-c3ccc(Cl)cc3)C2=O)c1	2	1	35	419*	-3	0	22
C=C(C)C(Cc1c(OC)ccc(C(=O)/C=C/c2ccc(O)cc2)c1O)OO (stereo not drawn)	2	24*	x	47*	2	-1	19
O=C1NC(=O)N(c2ccccc2)C(=O)/C1=C/C=C/c1ccco1	1	-2	-15	62*	-5	0	256*
O=C(COc1ccc2ccccc2c1)N1CCN(Cc2c[nH]c3ccccc23)CC1	-3	-4	-149	76*	20	0	43*
C=CCN1C(=O)/C(=C/c2ccc3c(c2)CCCN3CCC)C(=O)NC1=S	10	-4	15	95*	-1	0	164*
COC(=O)C1=C(c2ccccc2)C[C@@H]2CC[C@H]1N2C(=O)N1CCC(C)CC1	0	2	x	0	-2	0	x
C[n+]1c2ccccc2nc2ccc(NCCO)cc21	18	-3	x	3	-2	0	x
COc1ccc(N2C(=O)/C(=C/c3ccc(C)o3)C(=O)NC2=S)cc1	1	1	x	433*	-1	0	-9
CC(=O)OCC1=C(C(=O)[O-])N2C(=O)[C@@H](NC(=O)CCC[C@@H](N)C(=O)[O-])[C@H]2SC1.[Zn+2]	x	x	-15	x	x	x	x
C=CC1CN2CCC1CC2C(OC(C)=O)c1ccnc2ccc(OC)cc12 (stereo not drawn)	1	1	10	-1	0	0	x
CCCCCn1c(=O)c(C(=O)Nc2ccccc2C)c(O)c2ccccc21	4	-1	x	5	3	0	x
NC(CCCCCP(=O)(O)O)C(=O)O (stereo not drawn)	x	x	-19	x	x	x	x
CC1CCC/C=C/C2CC(O)CC2C(O)/C=C/C(=O)O1 (stereo not drawn)	-1	-2	14	123*	18	0	103*
CCCCCCn1c(=O)c(C(=O)Nc2ncccc2C)c(O)c2ccccc21	12	-4	x	61*	36*	1	27
CN(C)CCN=Cc1c(O)n(CCC2=CCCCC2)c(=O)[nH]c1=O	-2	0	-2	0	-2	0	x
CN1CSC(=S)N(C)C1	0	1	-27	40*	-2	0	30
CCN(CC)c1ccc(C=C2C(=O)NC(=S)NC2=O)cc1	9	-7	-11	222*	0	0	135*
O=C1NC(=O)C(=Cc2cn(CCOc3ccc4c(c3)OCO4)c3ccccc23)C(=O)N1	2	2	99*	11	31*	0	x	CHOP confirm=-13;UPR XBP1 confirm=79*
CNc1ccc2oc(C[C@H]3O[C@@]4(CC[C@H]3C)O[C@H]([C@H](C)C(=O)c3ccc[nH]3)[C@H](C)C[C@H]4C)nc2c1C(=O)O	96*	0	106*!	7	26	0	x	CHOP confirm=129*;MPTP counter=-23
O=C1NC(=O)C(=Cc2ccc(-c3ccc(Cl)cc3)o2)C(=O)N1	11	0	x	71*	0	0	75*
CC(C)CNC(=O)/C=C/C=C/CCCCCC/C=C/c1ccc2c(c1)OCO2	-1	-2	x	-2	-2	0	x
SMILES	MPTP inh	GRIN3A LBD mod	CHOP inh	UPR CHOP act	UPR XBP1 act	aDG glyco act	CHOP UPR conf	others
COc1cc(CN2CCN(c3cc(C)ccc3C)CC2)ccc1O	0	0	-11	393*	14	0	152*
NC(N)=N/N=C/c1ccc(N(c2ccccc2)c2ccccc2)cc1	1	22*	x	74*	62*	0	31	UPR XBP1 confirm=3
O=C1NC(=O)N(Cc2ccccc2Cl)C(=O)/C1=C/c1cccs1	13	-1	106*	52*	47*	0	50*	CHOP confirm=-30;UPR XBP1 confirm=74*
COc1ccc(NC(=O)c2cn(CCC#N)nc2-c2cccc([N+](=O)[O-])c2)cc1	-1	-3	-8	1	-1	0	x
CN(C)c1ccc(C=C2C(=O)NC(=S)NC2=O)cc1	19	-2	x	x	x	0	x
O=C1NC(=O)N(Cc2ccccc2)C(=O)/C1=C\C=C\c1ccco1	-1	1	91*	161*	-1	0	186*
C=CCN1C[C@@H](C)N([C@H](c2ccc(C(=O)N(CC)CC)cc2)c2cccc(OC)c2)C[C@@H]1C	x	x	-16	x	x	x	x
COC(=O)C1=C(c2ccc(F)cc2F)C[C@@H]2CC[C@H]1N2C(=O)N1CCC(C)CC1	0	-1	x	0	-3	0	x
O=c1[nH]c(O)c(/C=C2/C=CC(c3cc(Cl)ccc3Cl)=N2)c(=O)[nH]1	1	-3	103*	13	68*	0	x	CHOP confirm=46;UPR XBP1 confirm=111*
O=c1[nH]c2ccccc2n1C1CCN(CCCC(c2ccc(F)cc2)c2ccc(F)cc2)CC1	88*	-6	0	-3	0	2	x	CHOP confirm=117*;MPTP counter=-8
C=CC[N+]1(C)CC[C@]23c4c5ccc(O)c4O[C@H]2C(=O)CC[C@@]3(O)[C@H]1C5 (stereo partly drawn)	-2	1	x	-1	-9	0	x
C/C(=C\c1ccc(N(C)C)cc1)[N+](=O)[O-]	1	3	-10	224*	-1	0	150*
O=C1NC(=S)N(c2ccc(F)cc2)C(=O)/C1=C/c1ccco1	x	x	x	1	-2	x	x
Cc1cc(OCC(=O)NC(Cc2ccc(Cl)cc2)C(=O)O)c2c3c(c(=O)oc2c1)CCC3 (stereo not drawn)	2	-3	x	0	-2	0	x
